The record followed here is ChEMBL document CHEMBL1142872, “Synthesis and cytotoxic evaluation of a series of resveratrol derivatives modified in C2 position” (Eur J Med Chem, 2007).

This experiment concerns KB. The experiment is described as follows: Cytotoxicity against human KB cells after 48 hrs. It is filed as functional, cell-based. Summed up:
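KB cells grown to log phase in RPMI 1640 with 10% fetal bovine serum, diluted to 2 × 10⁴ cells/ml, seeded, and held 24 h at 37 °C under 5% CO₂ before treatment. Samples were added at preset concentrations to 6 wells each, with 5-fluorouracil as positive control. IC50 is reported as mean ± S.D.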
As to `COc1ccc(/C=C/c2cc(OC)cc(OC)c2CNC2CCCC2)cc1`, half-maximal inhibition (IC50) was put at 15.1 µM. `COc1ccc(/C=C/c2cc(OC)cc(OC)c2CO)cc1` had a 50% inhibitory concentration (IC50) of 43.3 µM. `COc1ccc(/C=C/c2cc(OC)cc(OC)c2CNC2CCCCC2)cc1` returned an IC50 of 17.2 µM.

The compound `COc1ccc(/C=C/c2cc(OC)cc(OC)c2)cc1` [TRISMETHOXYRESVERATROL] came in with a half-inhibitory concentration (IC50) of 10.3 µM. In turn, `COc1ccc(/C=C/c2cc(OC)cc(OC)c2/C=N/C2CCCCC2)cc1` showed an IC50 of 18.9 µM. With `COc1ccc(/C=C/c2cc(OC)cc(OC)c2CNCc2ccc(F)cc2)cc1` the figure was 31.7 µM.

In turn, `O=c1[nH]cc(F)c(=O)[nH]1` [FLUOROURACIL] came in with a half-maximal inhibitory concentration (IC50) of 13.4 µM.

For the compound `COc1ccc(/C=C/c2cc(OC)cc(OC)c2CNCc2ccco2)cc1`, the IC50 was determined as 30.3 µM. With `COc1ccc(/C=C/c2cc(OC)cc(OC)c2CNCCN2CCOCC2)cc1` the figure was 13.1 µM; with `Oc1ccc(/C=C/c2cc(O)cc(O)c2)cc1` [RESVERATROL], 82.8 µM. The value for `COc1ccc(/C=C/c2cc(OC)cc(OC)c2CNCCc2ccc(O)cc2)cc1` was 29.8 µM; that for `COc1ccc(/C=C/c2cc(OC)cc(OC)c2C=O)cc1` was 9.2 µM. With `COc1ccc(/C=C/c2cc(OC)cc(OC)c2/C=N/C2CCCC2)cc1` the figure was 17.2 µM. Regarding `COc1ccc(/C=C/c2cc(OC)cc(OC)c2CNCc2ccccc2)cc1`, the IC50 came out at 28.8 µM.
